Screening results from PubChem.
This is a sample that favours compounds with a hit; in the whole collection about 2.5% have one here.
SR-BI DiI inh – inhibitors of SR-BI mediated HDL lipid uptake, primary screen, ldlA[mSR-BI] cells, fluorescence, single point | Scavenger receptor class B member 1 (Mus musculus), Q61009 | ldlA[mSR-BI] CHO cells, DiI-HDL uptake fluorescence, 3 h | inhibition, % at 12.5 µM | 320,000 compounds, 0.96% hits | AID 488896, 2010;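 active means mean replicate inhibition of at least 70% and a set share of replicates each scoring 70 or more; inconclusive means meets just one of the two criteria; inactive means fails both criteria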;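 further: 0% = median of neutral control wells and 100% = median of positive control wells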
SR-BI uptake up – activators of SR-BI mediated DiI-HDL uptake, primary screen, ldlA[mSR-BI] CHO cells, DiI fluorescence; 3 h; 100 = double the neutral-control signal; activation, % at 12.5 µM; 320,000 compounds, 0.096% hits; AID 504775, 2011;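 active means mean replicate activation of at least 60% and every replicate at or above 60%; inconclusive means mean or all-replicate condition met, but not both; inactive means mean below 60% and not all replicates reaching 60%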;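 further: 0% = median plate neutral-control signal and 100% = twice that signal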
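Test system: SR-BI-overexpressing, LDLR-lacking CHO cells; Also added: labelled HDL, 10 µg/mL; Measured by: bottom-read cell fluorescence after medium removal, ex 550/em 595 nm; Timing: 3 h uptake period with compound, 37 °C; Buffer or medium: F12, 0.5% BSA, 25 mM HEPES; Doses: single compound concentration, delivered by pin transfer.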
NSD2 inh – NSD2 histone methyltransferase inhibitors, primary screen, biochemical, AlphaScreen, single concentration, set 2; 310,000 compounds, 0.54% hits; AID 743445, 2014; NSD2 peptide methylation, 120 min; inhibition, % at 12.5 µM; Histone-lysine N-methyltransferase NSD2 (Homo sapiens), O96028
CDK5 inh – inhibitors of human CDK5/p35 kinase, primary screen, biochemical, single concentration | AID 488839, 2010 | inhibition, % at 10 µM | 330,000 compounds, 0.01% hits | Recombinant CDK5/p35, ADP-Glo luminescence, 60 min;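 active means highest replicate inhibition of at least 50% and at least 75% of replicates reaching 50%; inconclusive means only one of the two criteria met; inactive means both criteria failed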;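 further: plate controls were DMSO neutral control for no effect and GW8510 at 10 µM for full effect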
dFosB act – activators of delta FosB homodimer, primary screen, biochemical, fluorescence polarization, TAMRA-CDK5 oligo, single point; 340,000 compounds, 0.99% hits; Protein FosB (Mus musculus), P13346; activation, % at 25 µM; AID 493131, 2011; purified delta FosB; percent of positive-control signal above neutral wells;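 active means mean activation above about 17%, with every replicate also reaching it, limit read from the data, passing the limit was not always enough; inconclusive means only one of the two conditions met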
Target sequence (P13346 whole entry, looked up): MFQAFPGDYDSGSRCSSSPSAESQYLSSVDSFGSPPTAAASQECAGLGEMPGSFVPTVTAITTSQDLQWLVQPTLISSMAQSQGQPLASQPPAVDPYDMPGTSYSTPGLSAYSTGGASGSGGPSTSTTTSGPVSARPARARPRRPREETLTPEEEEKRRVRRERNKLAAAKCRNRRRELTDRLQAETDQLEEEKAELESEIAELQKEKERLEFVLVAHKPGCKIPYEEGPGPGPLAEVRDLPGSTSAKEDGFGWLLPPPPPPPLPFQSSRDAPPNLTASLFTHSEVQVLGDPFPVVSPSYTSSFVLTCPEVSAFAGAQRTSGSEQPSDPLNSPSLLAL
DYRK1A inh – rat Dyrk1A kinase inhibitors, primary screen, biochemical, single point, plate reader; Dual specificity tyrosine-phosphorylation-regulated kinase 1A (Rattus norvegicus), Q63470; inhibition, % at 12.5 µM; ADP-Glo luminescence, NFATc1 peptide; 310,000 compounds, 0.43% hits;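 further: plate controls were vehicle with enzyme for no effect and no enzyme for full effect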
Alpha artifact – AlphaScreen signal interference with preloaded methylated product, dose response, artefact control for NSD2 inhibitor project, biochemical, cherry-picked samples | AC35, µM (doses to about 10 µM), without a hit: top-dose activity change, negative = signal loss | AlphaScreen artifact counterscreen, preloaded methylated H4 peptide | 1,500 compounds, 9.4% hits | shares compounds with NSD2 inh | AID 1053174, 2014; call rule not given here
Active calls of the source: *; ? = inconclusive; . = no result shown; + = active, no number. Unless noted, no stated cut-off is given here; in the data, active means inhibition above about 50%; inactive means the rest.

SMILES	SR-BI DiI inh	SR-BI uptake up	NSD2 inh	CDK5 inh	dFosB act	DYRK1A inh	Alpha artifact
CCOc1nc2c(c(C)nn2-c2ccccc2)c(C)c1CCC(=O)N1CCN(c2ccccn2)CC1	.	.	-2.3	.	.	.	.
Cc1cc(C)c(NC(=O)C2CC(=O)N(c3ccc4c(c3)OCCO4)C2)c(C)c1 (stereo unspecified)	2.8	-2.8	106.2*	-2.2	-12.1	-5.1	-4.3%
C[C@@H]1CN([C@H](C)CO)C(=O)Cc2cc(NS(=O)(=O)c3cn(C)cn3)ccc2O[C@H]1CN(C)S(=O)(=O)c1ccc(Cl)cc1	-12.7	12.7	.	-0.4	-9.5	3.3	.
COc1ccccc1N1CCN(C(=O)c2ccc(COc3cccc4c3OC(C)(C)C4)cc2)CC1	35.3	-35.3	-0.1	0.0	-7.4	-1.0	.
COc1ccc(N2CCN(c3ccc(S(=O)(=O)N(C(C)C)C(C)C)cn3)CC2)cc1	.	.	-3.1	-1.8	-12.2	-4.1	.
Cc1noc(C)c1S(=O)(=O)N1CCN(S(=O)(=O)c2ccccc2C#N)CC1	.	.	106.8*	0.2	2.6	0.8	-1.2%
COCCCNC(=O)COc1ccc(Cl)c(C)c1	-1.3	1.3	56.0*	0.0	-4.0	-1.9	3.9%
CN(C(=O)COC(=O)/C=C/c1ccc(C(F)(F)F)cc1)c1c(N)n(Cc2ccccc2)c(=O)[nH]c1=O	5.3	-5.3	-7.9	1.2	10.5	-10.1	.
CC1(C)CC(=O)C2=C(C1)OC(N)=C(C#N)C2c1cccs1 (stereo unspecified)	-26.0	26.0	0.3	0.8	-0.8	-4.0	.
COc1cc(NC(=O)COC(=O)CNC(=O)c2ccc(C)cc2)c(C)cc1[N+](=O)[O-]	-21.9	21.9	58.8*	-0.4	-1.5	-4.7	-4.3%
Cc1ccc(C)c(N2CCN(C(=O)C34CC5CC(C3)CC(n3nnc(C)n3)(C5)C4)CC2)c1	19.6	-19.6	2.1	0.6	-2.9	-7.3	.
Oc1cccc(/C=N/NC(=S)Nc2cccnc2)c1O	-36.9	36.9	79.2*	1.4	0.8	2.8	-6.2%
O=S(=O)(O)c1cc(O)c2cc(Nc3ccccc3)ccc2c1	-19.1	19.1	104.5*	-2.0	-16.6	2.4	6.4µM*
O=C(C1CC1)N1CCc2[nH]c3ccccc3c2C1	16.4	-16.4	100.2*	-0.8	-1.3	4.9	-3.3%
COc1ccc(/C=N/NC(=O)c2ccc(Cn3cc([N+](=O)[O-])cn3)o2)cc1O	-3.8	3.8	6.2	1.9	-2.9	-2.8	.
CCCc1nn2c(-c3ccccc3)nnc2o1	.	.	-1.0	.	.	.	.
Cc1ccc(S(=O)(=O)/N=C2\C=C(NS(=O)(=O)c3ccccc3)C(=O)c3ccccc32)cc1	-3.2	3.2	105.2*	2.6	-7.3	10.4	9.94µM*
CC(/C=N/n1c(-c2cccnc2)n[nH]c1=S)=C\c1ccco1	5.2	-5.2	7.3	-0.3	-17.1	2.7	.
NNC(=O)c1cc(O)c(O)c(O)c1	-17.2	21.8	+	7.7	3.8	32.6	-10.6%
Cc1cc(OCCn2nc(C(=O)O)c3ccccc3c2=O)ccc1C(C)C	.	.	90.5*	0.1	-8.1	-0.7	-2.7%
Cc1ccc(-c2cc(C(=O)NC3=NCCS3)c3ccccc3n2)cc1C	54.7	-54.7	-1.8	-1.1	12.8	-1.3	.
CC(C)NCC#CCOc1ccc(Cl)cc1	3.4	-3.4	52.9*	-3.7	-5.7	-3.2	-2.7%
Cc1ccc(NC(=O)c2cc3c(s2)CCCC3)cc1	67.6	-67.6	-2.4	2.0	-1.9	0.5	.
Cc1cc(NC(=O)CCCn2ccc([N+](=O)[O-])n2)n(Cc2ccc(F)cc2)n1	-7.3	7.3	4.8	-0.8	3.4	-0.1	.
CCCCn1cnc2c(=S)nc(N)[nH]c21	-20.2	20.2	56.9*	3.0	-0.5	-2.3	2.7%
SMILES	SR-BI DiI inh	SR-BI uptake up	NSD2 inh	CDK5 inh	dFosB act	DYRK1A inh	Alpha artifact
O=C(O)CCCCCn1c(SCC(=O)c2ccc(O)c(O)c2)nc2ccsc2c1=O	11.3	-11.3	90.6*	1.6	-4.5	5.8	-13.5%
CCc1ccccc1NC(=O)CN1CCN(C(=O)CNC(=O)c2ccc(-c3ccccc3)cc2)CC1	60.4	-60.4	-6.8	-1.7	-7.5	-8.8	.
O=C(COC(=O)c1ccco1)Nc1nnc(-c2ccccc2)o1	-25.7	25.7	0.0	0.6	0.2	0.4	.
OC1(c2ccc(Cl)c(Cl)c2)C[n+]2ccccc2N1Cc1ccccc1 (stereo unspecified)	-13.9	13.9	3.5	-0.1	-52.1	-0.2	.
C=CCn1c(SCC(=O)Nc2cc(C)on2)nc2c([nH]c3ccccc32)c1=O	-7.2	7.2	-1.0	-0.7	-0.4	.	.
N#CCCN(NC(=O)OCc1ccccc1)C(=O)OCc1ccccc1	-2.0	2.0	-1.4	1.5	-7.8	6.7	.
O=C(CN(C(=O)c1csnn1)c1cccc2ccccc12)NCc1ccccc1	9.5	-9.5	96.5*	-2.0	-0.4	-2.8	0.9%
CCOC(=O)c1cccc(NC(=O)CN(C)S(=O)(=O)c2cc3ccccc3s2)c1	.	.	-5.1	.	.	.	.
COc1ccc(C(=O)N[C@H](C(=O)NCc2ccc(C)cc2)C(C)C)cc1	.	.	75.3*	-1.3	-2.3	-1.0	-3.0%
COCCn1c(=NC(=O)CCS(=O)(=O)c2ccccc2)sc2cc(C)ccc21	1.3	-1.3	.	2.7	-1.4	.	.
O=C(NC1CC1)c1scc2c1OCCO2	-12.3	12.3	3.6	0.4	6.2	23.9	.
COc1ccc(NC2CCCN(C(=O)c3ccccc3N3CCOCC3)C2)cc1OC (stereo unspecified)	-20.0	20.0	72.4*	0.9	-10.4	-10.5	1.4%
NC(=O)C1CCN(c2nc(-c3cccc(N)c3)cs2)CC1	3.8	-3.8	.	-0.4	-5.0	11.1	.
O=C(c1ccccc1)c1cc2ccccc2oc1=O	-3.9	3.9	113.2*	-0.6	-1.1	-0.2	-0.3%
COc1ccc(C2CC(=O)c3c(C)nc(N4CCN(c5ccccc5)CC4)nc3C2)cc1 (stereo unspecified)	17.6	-17.6	52.8*	0.7	-1.1	-1.2	-5.6%
Cc1[nH]n(-c2ccccc2)c(=O)c1C(c1ccc(C(=O)O)cc1)c1c(C)[nH]n(-c2ccccc2)c1=O	-7.2	7.2	57.3*	-2.1	-5.8	-3.5	0.0%
CCCNC(=O)C1(C)CCN1C(=O)C/C=C/c1ccccc1 (stereo unspecified)	.	.	25.9	.	.	.	.
